Test results published in ChEMBL document CHEMBL5316289, “Structure-Based Rational Design of Small α-Helical Peptides with Broad-Spectrum Activity against Multidrug-Resistant Pathogens” (J Med Chem, 2023).
Where “and” joins values, the source holds several entries; their conditions need not be identical. Equal entries are not always repeated. Calls of active or inactive are those of the source. The calls are words filed in the database; no cut-off is given here. Where a SMILES comes first, the peptide text is derived from it. Bridges are numbered along the chain shown (N, C = ends). [ ]: non-standard residue; d: D form. The star is where a group is joined. X1 = CC[C@H](C)CCCCC(=O)*; dDab = NCC[C@@H](N)C(=O)O; Dab = NCC[C@H](N)C(=O)O

Legend:
Klebsiella pneumoniae = assay: Antibacterial activity against Klebsiella pneumoniae ATCC BAA 1705 assessed as inhibition of bacterial growth incubated for 24 hrs by CLSI based broth microdilution method; format: functional
Escherichia coli = assay: Antibacterial activity against Escherichia coli ATCC 25922 assessed as inhibition of bacterial growth incubated for 24 hrs by CLSI based broth microdilution method; format: functional
Staphylococcus aureus [1] = assay: Antibacterial activity against Staphylococcus aureus ATCC 29213 assessed as inhibition of bacterial growth incubated for 24 hrs by CLSI based broth microdilution method; format: functional
Staphylococcus aureus [2] = assay: Antibacterial activity against methicillin resistant Staphylococcus aureus ATCC BAA 1556 assessed as inhibition of bacterial growth incubated for 24 hrs by CLSI based broth microdilution method; format: functional
Pseudomonas aeruginosa = assay: Antibacterial activity against Pseudomonas aeruginosa […] assessed as inhibition of bacterial growth incubated for 24 hrs by CLSI based broth microdilution method; format: functional
Erythrocyte = assay: Hemolytic activity in human RBC incubated for 2 hrs by spectrophotometrical analysis; format: toxicity, cell-based
Procedure, shortened: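 Human erythrocytes (4% suspension in PBS) mixed 1:1 with 2-fold serial peptide dilutions, 2 h at 37 °C without agitation. After centrifugation, supernatant hemoglobin read at 567 nm. 0% hemolysis set by PBS, 100% by 1% Triton X-100. HC50 is the concentration giving 50% hemolysis.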

Cell membrane [3] = assay: Disruption of cell membrane in methicillin resistant Staphylococcus aureus ATCC BAA 1556 assessed as increase in PI fluorescence intensity at 4 times of MIC measured after 1 hrs by PI staining based flow cytometric analysis
Procedure, shortened: (§1)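 Mid-log cells grown in Mueller Hinton broth, washed in 10 mM Tris pH 7.4, 10^7 CFU/mL, treated at MIC and 4× MIC for 1 h. Pelleted, washed, PI-stained for 15 min at 37 °C in the dark, then counted by flow cytometry for % PI-positive cells. PBS-treated cells as negative control, 10% Triton X-100 as positive control. Run in triplicate; two-tailed unpaired t-test.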

Cell membrane [4] = assay: Disruption of cell membrane in methicillin resistant Staphylococcus aureus ATCC BAA 1556 assessed as increase in PI fluorescence intensity at MIC measured after 1 hrs by PI staining based flow cytometric analysis; format: subcellular; procedure, shortened: as §1
Cell membrane [5] = assay: Disruption of cell membrane in Escherichia coli ATCC BAA-2452 assessed as increase in PI fluorescence intensity at MIC measured after 1 hrs by PI staining based flow cytometric analysis; format: subcellular
Procedure, shortened: (§2)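 Mid-log E. coli ATCC BAA-2452 grown in Mueller Hinton broth, washed thrice and resuspended at 10^7 CFU/mL in 10 mM Tris pH 7.4. […] Controls: PBS (negative) and 10% Triton X-100 (positive). Triplicate; two-tailed unpaired t-test.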

Cell membrane [6] = assay: Disruption of cell membrane in Escherichia coli ATCC BAA-2452 assessed as increase in PI fluorescence intensity at 4 times of MIC measured after 1 hrs by PI staining based flow cytometric analysis; format: subcellular; procedure, shortened: as §2

H-RWIRRWIRWWR-NH2
MIC (Klebsiella pneumoniae): 56.5 µM
MIC (Klebsiella pneumoniae; read-out: MIC): 100 µg/mL
MIC (Escherichia coli): 100 µg/mL

H-AAWRRWWRRA-NH2
MIC (Staphylococcus aureus [1]): > 100 µg/mL and > 70.7 µM
MIC (Klebsiella pneumoniae; read-out: MIC): > 100 µg/mL
MIC (Staphylococcus aureus [2]): > 100 µg/mL and > 70.7 µM
MIC (Escherichia coli): > 100 µg/mL and > 70.7 µM
MIC (Pseudomonas aeruginosa): > 100 µg/mL

H-AWWRRAWRR-NH2
MIC (Staphylococcus aureus [1]): > 100 µg/mL and > 74.5 µM
MIC (Klebsiella pneumoniae; read-out: MIC): > 100 µg/mL
MIC (Staphylococcus aureus [2]): > 100 µg/mL and > 74.5 µM
MIC (Escherichia coli): > 100 µg/mL and > 74.5 µM
MIC (Pseudomonas aeruginosa): > 100 µg/mL

Ac-RWARRWARWWRR-NH2
MIC (Klebsiella pneumoniae; read-out: MIC): > 100 µg/mL
HC50 (Erythrocyte): 110 ug ml-1 and 58.4 µM
MIC (Escherichia coli): 100 µg/mL
MIC (Pseudomonas aeruginosa): 100 µg/mL

H-RAWRRAWRAW-NH2
MIC (Staphylococcus aureus [1]): > 100 µg/mL and > 70.7 µM
MIC (Klebsiella pneumoniae; read-out: MIC): > 100 µg/mL
MIC (Staphylococcus aureus [2]): > 100 µg/mL and > 70.7 µM
MIC (Escherichia coli): > 100 µg/mL and > 70.7 µM
MIC (Pseudomonas aeruginosa): > 100 µg/mL

H-RAARRWARWWR-NH2
MIC (Staphylococcus aureus [1]): 100 µg/mL
MIC (Klebsiella pneumoniae; read-out: MIC): > 100 µg/mL
MIC (Staphylococcus aureus [2]): 100 µg/mL
MIC (Escherichia coli): > 100 µg/mL and > 63.7 µM
MIC (Pseudomonas aeruginosa): > 100 µg/mL

H-RWARRWARWWRR-NH2
MIC (Klebsiella pneumoniae; read-out: MIC): > 100 µg/mL
MIC (Escherichia coli): > 100 µg/mL and > 54.3 µM
MIC (Pseudomonas aeruginosa): 100 µg/mL

H-RRWWRRW-NH2
MIC (Klebsiella pneumoniae; read-out: MIC): > 100 µg/mL
MIC (Staphylococcus aureus [2]): 100 µg/mL
MIC (Escherichia coli): > 100 µg/mL and > 83.3 µM
MIC (Pseudomonas aeruginosa): > 100 µg/mL

CC[C@H](C)CCCCC(=O)N[C@@H](CCN)C(=O)N[C@H](C(=O)N[C@@H](CCN)C(=O)N[C@H]1CCNC(=O)[C@H]([C@@H](C)O)NC(=O)[C@H](CCN)NC(=O)[C@H](CCN)NC(=O)[C@H](CC(C)C)NC(=O)[C@@H](Cc2ccccc2)NC(=O)[C@@H](CCN)NC1=O)[C@@H](C)O (X1-[Dab]T[Dab][Dab][dDab][dF]L[Dab][Dab]T; lactam 4-C)
Activity (Cell membrane [3]): inactive
Activity (Cell membrane [4]): inactive
Activity (Cell membrane [5]): inactive
Activity (Cell membrane [6]): inactive

H-RWWRRAWRAA-NH2
MIC (Staphylococcus aureus [1]): > 100 µg/mL and > 70.7 µM
MIC (Klebsiella pneumoniae; read-out: MIC): > 100 µg/mL
MIC (Staphylococcus aureus [2]): > 100 µg/mL and > 70.7 µM
MIC (Escherichia coli): > 100 µg/mL and > 70.7 µM
MIC (Pseudomonas aeruginosa): > 100 µg/mL

H-RWWRRAWRA-NH2
MIC (Staphylococcus aureus [1]): > 100 µg/mL and > 74.5 µM
MIC (Klebsiella pneumoniae; read-out: MIC): > 100 µg/mL
MIC (Staphylococcus aureus [2]): > 100 µg/mL and > 74.5 µM
MIC (Escherichia coli): > 100 µg/mL and > 74.5 µM
MIC (Pseudomonas aeruginosa): > 100 µg/mL

H-RAWRRWWRA-NH2
MIC (Staphylococcus aureus [1]): > 100 µg/mL and > 74.5 µM
MIC (Klebsiella pneumoniae; read-out: MIC): > 100 µg/mL
MIC (Staphylococcus aureus [2]): > 100 µg/mL and > 74.5 µM
MIC (Escherichia coli): > 100 µg/mL and > 74.5 µM
MIC (Pseudomonas aeruginosa): > 100 µg/mL

H-RAWRRWWRAA-NH2
MIC (Staphylococcus aureus [1]): > 100 µg/mL and > 70.7 µM
MIC (Klebsiella pneumoniae; read-out: MIC): > 100 µg/mL
MIC (Staphylococcus aureus [2]): > 100 µg/mL and > 70.7 µM
MIC (Escherichia coli): > 100 µg/mL and > 70.7 µM
MIC (Pseudomonas aeruginosa): > 100 µg/mL

H-RWWRAAWRR-NH2
MIC (Staphylococcus aureus [1]): > 100 µg/mL and > 74.5 µM
MIC (Klebsiella pneumoniae; read-out: MIC): > 100 µg/mL
MIC (Staphylococcus aureus [2]): > 100 µg/mL and > 74.5 µM
MIC (Escherichia coli): > 100 µg/mL and > 74.5 µM
MIC (Pseudomonas aeruginosa): > 100 µg/mL

H-RWARRWARWWR-NH2
MIC (Klebsiella pneumoniae; read-out: MIC): > 100 µg/mL
MIC (Staphylococcus aureus [2]): 100 µg/mL
MIC (Escherichia coli): 100 µg/mL
MIC (Pseudomonas aeruginosa): 100 µg/mL

H-RAWRAWWRRA-NH2
MIC (Staphylococcus aureus [1]): > 100 µg/mL and > 70.7 µM
MIC (Klebsiella pneumoniae; read-out: MIC): > 100 µg/mL
MIC (Staphylococcus aureus [2]): > 100 µg/mL and > 70.7 µM
MIC (Escherichia coli): > 100 µg/mL and > 70.7 µM
MIC (Pseudomonas aeruginosa): > 100 µg/mL

H-RWARRWWR-NH2
MIC (Staphylococcus aureus [1]): > 100 µg/mL and > 78.7 µM
MIC (Klebsiella pneumoniae; read-out: MIC): > 100 µg/mL
MIC (Staphylococcus aureus [2]): > 100 µg/mL and > 78.7 µM
MIC (Escherichia coli): > 100 µg/mL and > 78.7 µM
MIC (Pseudomonas aeruginosa): > 100 µg/mL
